Reference: ChEMBL document CHEMBL5724801, “EUbOPEN Chemogenomics Library - Multiplex” (2024)
Values joined by “and” are separate entries in the source; they are usually repeats but may differ in a detail not shown here. Equal values may be shown once.

Tested on: HEK-293T
Assay: Multiplex assay against HEK293T
Type: toxicity, cell-based
Conditions: human
Outline: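 Compound was added to live cells that had been stained at seeding with Hoechst33342, BioTracker Green Microtubule Cytoskeleton Dye, MitoTracker Red and Annexin V Alexa Fluor 680, and imaging followed on a CQ1 microscope at 37°C and 5% CO2. CellPathfinder machine-learning gating divided cells into Hoechst high-intensity objects or normal cells, normal cells into healthy, pyknosed or fragmented nuclei, and pyknosed cells into mitotic or apoptotic. Tubulin, mitochondrial-mass and membrane-permeability phenotypes are per cents of healthy-nucleus cells.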

[1] = 12 h, 1 µM, compound concentration 1 uM
[2] = 12 h, 10 µM, compound concentration 10 uM
[3] = 24 h, 1 µM, compound concentration 1 uM
[4] = 24 h, 10 µM, compound concentration 10 uM
[5] = 48 h, 1 µM, compound concentration 1 uM
[6] = 48 h, 10 µM, compound concentration 10 uM

COC[C@@H](c1ccc(C(F)(F)F)cc1)N1CCN(C2(C)CCN(C(=O)c3c(C)ncnc3C)CC2)C[C@@H]1C.O=C(O)/C=C\C(=O)O [VICRIVIROC MALEATE]
Population Apoptotic (%) [1]: 46% and 45%
Population Fragmented Nuclei (%) [1]: 7%
Population Healthy Nuclei (%) [1]: 80%
Population Hoechst High Intensity Objects (%) [1]: 9% and 5%
Population Membrane Permeable-Phenotype (%) [1]: 0%
Population Mitochondria Different-Phenotype (%) [1]: 47% and 51%
Population Mitotic Cells (%) [1]: 53% and 54%
Population Normal (%) [1]: 90% and 94%
Population Pyknosed Nuclei (%) [1]: 12% and 11%
Population Tubulin-Different-Phenotype (%) [1]: 27% and 17%
Total Cell Count [1]: 406 and 387
Population Apoptotic (%) [2]: 44% and 62%
Population Fragmented Nuclei (%) [2]: 6% and 5%
Population Healthy Nuclei (%) [2]: 75% and 72%
Population Hoechst High Intensity Objects (%) [2]: 8% and 16%
Population Membrane Permeable-Phenotype (%) [2]: 0%
Population Mitochondria Different-Phenotype (%) [2]: 63% and 78%
Population Mitotic Cells (%) [2]: 55% and 37%
Population Normal (%) [2]: 91% and 83%
Population Pyknosed Nuclei (%) [2]: 18% and 21%
Population Tubulin-Different-Phenotype (%) [2]: 57% and 51%
Total Cell Count [2]: 315 and 265
Population Apoptotic (%) [3]: 30% and 31%
Population Fragmented Nuclei (%) [3]: 9%
Population Healthy Nuclei (%) [3]: 79% and 82%
Population Hoechst High Intensity Objects (%) [3]: 6% and 5%
Population Membrane Permeable-Phenotype (%) [3]: 0% and 1%
Population Mitochondria Different-Phenotype (%) [3]: 24%
Population Mitotic Cells (%) [3]: 69% and 68%
Population Normal (%) [3]: 93% and 94%
Population Pyknosed Nuclei (%) [3]: 10% and 8%
Population Tubulin-Different-Phenotype (%) [3]: 21% and 11%
Total Cell Count [3]: 564 and 515
Population Apoptotic (%) [4]: 34% and 60%
Population Fragmented Nuclei (%) [4]: 6% and 10%
Population Healthy Nuclei (%) [4]: 80% and 77%
Population Hoechst High Intensity Objects (%) [4]: 6% and 16%
Population Membrane Permeable-Phenotype (%) [4]: 0%
Population Mitochondria Different-Phenotype (%) [4]: 53% and 70%
Population Mitotic Cells (%) [4]: 66% and 39%
Population Normal (%) [4]: 93% and 83%
Population Pyknosed Nuclei (%) [4]: 13% and 12%
Population Tubulin-Different-Phenotype (%) [4]: 49% and 39%
Total Cell Count [4]: 406 and 310
Population Apoptotic (%) [5]: 21% and 34%
Population Fragmented Nuclei (%) [5]: 11% and 13%
Population Healthy Nuclei (%) [5]: 80% and 81%
Population Hoechst High Intensity Objects (%) [5]: 2%
Population Membrane Permeable-Phenotype (%) [5]: 1%
Population Mitochondria Different-Phenotype (%) [5]: 13% and 11%
Population Mitotic Cells (%) [5]: 78% and 65%
Population Normal (%) [5]: 97%
Population Pyknosed Nuclei (%) [5]: 7% and 5%
Population Tubulin-Different-Phenotype (%) [5]: 12% and 8%
Total Cell Count [5]: 930 and 751
Population Apoptotic (%) [6]: 38% and 53%
Population Fragmented Nuclei (%) [6]: 12% and 14%
Population Healthy Nuclei (%) [6]: 75% and 70%
Population Hoechst High Intensity Objects (%) [6]: 4% and 11%
Population Membrane Permeable-Phenotype (%) [6]: 0%
Population Mitochondria Different-Phenotype (%) [6]: 49% and 50%
Population Mitotic Cells (%) [6]: 61% and 46%
Population Normal (%) [6]: 95% and 88%
Population Pyknosed Nuclei (%) [6]: 11% and 15%
Population Tubulin-Different-Phenotype (%) [6]: 35% and 38%
Total Cell Count [6]: 559 and 394
